Test results taken from ChEMBL document CHEMBL1136635, “Modification of the N-terminus of peptidomimetic protein tyrosine phosphatase 1B (PTP1B) inhibitors: identification of analogues with cellular activity” (Bioorg Med Chem Lett, 2003).

Target: T1, Tyrosine-protein phosphatase non-receptor type 1 (Homo sapiens) (UniProt P18031)
T1 sequence (whole entry): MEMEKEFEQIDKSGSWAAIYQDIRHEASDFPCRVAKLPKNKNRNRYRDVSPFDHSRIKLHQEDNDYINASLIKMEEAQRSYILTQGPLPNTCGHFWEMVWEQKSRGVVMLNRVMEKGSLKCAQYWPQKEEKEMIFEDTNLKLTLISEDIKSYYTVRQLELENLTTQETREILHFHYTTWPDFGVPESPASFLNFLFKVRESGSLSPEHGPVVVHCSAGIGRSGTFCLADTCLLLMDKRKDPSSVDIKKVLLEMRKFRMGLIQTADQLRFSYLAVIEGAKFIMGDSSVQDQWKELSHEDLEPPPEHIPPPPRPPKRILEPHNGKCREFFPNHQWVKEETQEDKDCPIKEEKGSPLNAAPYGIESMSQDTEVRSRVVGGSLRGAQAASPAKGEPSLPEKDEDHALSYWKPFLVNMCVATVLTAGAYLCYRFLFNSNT
Assay: Inhibitory activity against human protein tyrosine phosphatase 1B (PTP1B) at a concentration of 100 uM
Method in brief: (§1)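 Purified recombinant human enzyme constructs; PTP1B is a C-terminally truncated soluble form, tested alongside LAR and SHP-2. Activity is read as the initial rate of p-nitrophenyl phosphate (pNPP) hydrolysis and reported as percent inhibition. PTP1B is tested at 100, 10 and 1 µM, or 10 and 1 µM in the salicylate series; LAR and SHP-2 at 100 µM.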

SMILES	inhibition
CCCCCNC(=O)[C@H](Cc1ccc(OC(C(=O)O)C(=O)O)cc1)NC(=O)[C@H](Cc1ccccc1)NS(=O)(=O)Cc1ccccc1	62%
CCCCCNC(=O)[C@H](Cc1ccc(OC(C(=O)O)C(=O)O)cc1)NC(=O)[C@H](Cc1ccc(O)cc1)NC(=O)OC(C)(C)C	90%

More lines, now with the values ahead:

inhibition	SMILES
71%	CCCCCNC(=O)[C@H](Cc1ccc(OC(C(=O)O)C(=O)O)cc1)NC(=O)[C@H](COCc1ccccc1)NC(=O)OC(C)(C)C
89%	CCCCCNC(=O)[C@H](Cc1ccc(OC(C(=O)O)C(=O)O)cc1)NC(=O)[C@H](Cc1c[nH]c2ccccc12)NC(=O)OC(C)(C)C
83%	CCCCCNC(=O)[C@H](Cc1ccc(OC(C(=O)O)C(=O)O)cc1)NC(=O)[C@H](CSCc1ccccc1)NC(=O)OC(C)(C)C
86%	CCCCCNC(=O)[C@H](Cc1ccc(OC(C(=O)O)C(=O)O)cc1)NC(=O)[C@H](Cc1ccccc1)NC(=O)NC(C)(C)C

Target: T1, Tyrosine-protein phosphatase non-receptor type 1 (Homo sapiens)
Assay: Inhibitory activity against human protein tyrosine phosphatase 1B (PTP1B) at a concentration of 10 uM
Method in brief: as §1

SMILES	inhibition
CCCCCNC(=O)[C@H](Cc1ccc(OC(C(=O)O)C(=O)O)cc1)NC(=O)[C@H](Cc1ccccc1)NS(=O)(=O)Cc1ccccc1	16%
CCCCCNC(=O)[C@H](Cc1ccc(OC(C(=O)O)C(=O)O)cc1)NC(=O)[C@H](Cc1ccc(O)cc1)NC(=O)OC(C)(C)C	50%

More lines, now with the values ahead:

inhibition	SMILES
19%	CCCCCNC(=O)[C@H](Cc1ccc(OC(C(=O)O)C(=O)O)cc1)NC(=O)[C@H](COCc1ccccc1)NC(=O)OC(C)(C)C
44%	CCCCCNC(=O)[C@H](Cc1ccc(OC(C(=O)O)C(=O)O)cc1)NC(=O)[C@H](Cc1c[nH]c2ccccc12)NC(=O)OC(C)(C)C
16%	CCCCCNC(=O)[C@H](Cc1ccc(OC(C(=O)O)C(=O)O)cc1)NC(=O)[C@H](CSCc1ccccc1)NC(=O)OC(C)(C)C
40%	CCCCCNC(=O)[C@H](Cc1ccc(OC(C(=O)O)C(=O)O)cc1)NC(=O)[C@H](Cc1ccccc1)NC(=O)NC(C)(C)C

Target: T1, Tyrosine-protein phosphatase non-receptor type 1 (Homo sapiens)
Assay: Inhibitory activity against human protein tyrosine phosphatase 1B (PTP1B) at a concentration of 1 uM
Method in brief: as §1

SMILES	inhibition
CCCCCNC(=O)[C@H](Cc1ccc(OC(C(=O)O)C(=O)O)cc1)NC(=O)[C@H](Cc1ccccc1)NS(=O)(=O)Cc1ccccc1	4%
CCCCCNC(=O)[C@H](Cc1ccc(OC(C(=O)O)C(=O)O)cc1)NC(=O)[C@H](Cc1ccc(O)cc1)NC(=O)OC(C)(C)C	10%

Further lines, results first:

inhibition	SMILES
3%	CCCCCNC(=O)[C@H](Cc1ccc(OC(C(=O)O)C(=O)O)cc1)NC(=O)[C@H](COCc1ccccc1)NC(=O)OC(C)(C)C
10%	CCCCCNC(=O)[C@H](Cc1ccc(OC(C(=O)O)C(=O)O)cc1)NC(=O)[C@H](Cc1c[nH]c2ccccc12)NC(=O)OC(C)(C)C
3%	CCCCCNC(=O)[C@H](Cc1ccc(OC(C(=O)O)C(=O)O)cc1)NC(=O)[C@H](CSCc1ccccc1)NC(=O)OC(C)(C)C
9%	CCCCCNC(=O)[C@H](Cc1ccc(OC(C(=O)O)C(=O)O)cc1)NC(=O)[C@H](Cc1ccccc1)NC(=O)NC(C)(C)C

Target: Receptor-type tyrosine-protein phosphatase F (Homo sapiens) (UniProt P10586)
Assay: Inhibitory activity against phosphatase (LAR) at a concentration of 100 uM
Method in brief: as §1

Receptor-type tyrosine-protein phosphatase F (Homo sapiens), sequence (P10586 whole entry): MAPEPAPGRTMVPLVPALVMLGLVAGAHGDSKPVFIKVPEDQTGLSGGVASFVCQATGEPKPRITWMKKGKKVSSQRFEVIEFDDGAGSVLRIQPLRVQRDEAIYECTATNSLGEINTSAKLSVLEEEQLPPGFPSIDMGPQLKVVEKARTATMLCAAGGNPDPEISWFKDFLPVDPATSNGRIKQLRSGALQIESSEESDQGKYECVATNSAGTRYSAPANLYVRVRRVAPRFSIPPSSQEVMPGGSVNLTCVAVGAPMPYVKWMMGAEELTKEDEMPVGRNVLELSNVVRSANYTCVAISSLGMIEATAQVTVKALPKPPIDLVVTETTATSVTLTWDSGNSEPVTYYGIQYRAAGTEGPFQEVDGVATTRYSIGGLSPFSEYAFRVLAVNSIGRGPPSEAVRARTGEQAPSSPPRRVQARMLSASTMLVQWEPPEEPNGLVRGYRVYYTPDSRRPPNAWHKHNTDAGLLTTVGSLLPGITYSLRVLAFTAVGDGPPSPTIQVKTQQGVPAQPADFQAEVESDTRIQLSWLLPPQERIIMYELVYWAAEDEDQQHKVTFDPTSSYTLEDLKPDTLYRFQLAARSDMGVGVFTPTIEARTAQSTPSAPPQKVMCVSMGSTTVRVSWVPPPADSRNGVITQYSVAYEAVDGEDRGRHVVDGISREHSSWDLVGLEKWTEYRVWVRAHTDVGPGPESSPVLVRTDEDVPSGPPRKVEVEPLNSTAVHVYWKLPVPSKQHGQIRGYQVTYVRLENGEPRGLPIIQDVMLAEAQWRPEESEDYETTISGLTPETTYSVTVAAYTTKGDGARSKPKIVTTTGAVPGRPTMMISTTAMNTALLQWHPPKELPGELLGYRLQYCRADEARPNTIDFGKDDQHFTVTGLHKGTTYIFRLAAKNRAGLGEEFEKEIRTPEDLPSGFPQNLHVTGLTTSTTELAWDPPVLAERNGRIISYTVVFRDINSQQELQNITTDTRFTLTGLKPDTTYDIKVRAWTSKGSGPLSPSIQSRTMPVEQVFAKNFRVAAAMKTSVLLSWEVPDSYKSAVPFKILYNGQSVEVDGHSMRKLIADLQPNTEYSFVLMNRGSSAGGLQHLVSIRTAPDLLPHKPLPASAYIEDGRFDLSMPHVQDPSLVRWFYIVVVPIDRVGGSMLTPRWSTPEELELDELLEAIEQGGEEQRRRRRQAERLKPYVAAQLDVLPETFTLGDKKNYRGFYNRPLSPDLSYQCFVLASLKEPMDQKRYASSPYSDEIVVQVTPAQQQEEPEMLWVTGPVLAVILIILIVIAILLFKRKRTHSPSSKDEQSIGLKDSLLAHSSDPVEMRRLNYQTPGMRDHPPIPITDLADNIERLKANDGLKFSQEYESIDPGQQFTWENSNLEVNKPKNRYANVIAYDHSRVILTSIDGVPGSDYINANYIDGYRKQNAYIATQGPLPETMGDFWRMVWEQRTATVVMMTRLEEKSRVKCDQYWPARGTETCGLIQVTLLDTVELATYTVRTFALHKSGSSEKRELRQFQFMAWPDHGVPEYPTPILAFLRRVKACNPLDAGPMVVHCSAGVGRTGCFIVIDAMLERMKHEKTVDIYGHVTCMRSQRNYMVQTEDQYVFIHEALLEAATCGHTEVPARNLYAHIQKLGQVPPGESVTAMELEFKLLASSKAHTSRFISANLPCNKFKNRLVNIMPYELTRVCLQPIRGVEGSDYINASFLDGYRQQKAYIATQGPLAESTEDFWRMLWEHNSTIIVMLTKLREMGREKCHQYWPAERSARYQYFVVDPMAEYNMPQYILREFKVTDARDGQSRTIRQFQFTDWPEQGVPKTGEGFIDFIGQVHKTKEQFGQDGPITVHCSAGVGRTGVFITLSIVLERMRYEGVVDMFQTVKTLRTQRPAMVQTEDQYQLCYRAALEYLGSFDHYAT

SMILES	inhibition
CCCCCNC(=O)[C@H](Cc1ccc(OC(C(=O)O)C(=O)O)cc1)NC(=O)[C@H](Cc1ccccc1)NS(=O)(=O)Cc1ccccc1	6%
CCCCCNC(=O)[C@H](Cc1ccc(OC(C(=O)O)C(=O)O)cc1)NC(=O)[C@H](Cc1ccc(O)cc1)NC(=O)OC(C)(C)C	0%

The remaining lines, values ahead:

inhibition	SMILES
3%	CCCCCNC(=O)[C@H](Cc1ccc(OC(C(=O)O)C(=O)O)cc1)NC(=O)[C@H](COCc1ccccc1)NC(=O)OC(C)(C)C
18%	CCCCCNC(=O)[C@H](Cc1ccc(OC(C(=O)O)C(=O)O)cc1)NC(=O)[C@H](Cc1c[nH]c2ccccc12)NC(=O)OC(C)(C)C
0%	CCCCCNC(=O)[C@H](Cc1ccc(OC(C(=O)O)C(=O)O)cc1)NC(=O)[C@H](CSCc1ccccc1)NC(=O)OC(C)(C)C
21%	CCCCCNC(=O)[C@H](Cc1ccc(OC(C(=O)O)C(=O)O)cc1)NC(=O)[C@H](Cc1ccccc1)NC(=O)NC(C)(C)C

Test system: not listed separately
Assay: Uptake of 2-DOG (2-deoxyglucose) into L6 myocytes in the presence of half-maximal concentration of insulin at 100 uM
Type: functional, Rattus norvegicus
Method in brief: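 L6 myotubes are exposed to compound at 100 µM with 10 nM insulin, a dose eliciting about 50% of maximal uptake. The initial rate of 2-[3H]deoxyglucose uptake is measured, with L-[14C]glucose marking extracellular space, and normalized to recovered lysate protein. Net insulin-dependent transport with inhibitor is expressed as a percent of that without inhibitor.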

SMILES	Control Uptake
CCCCCNC(=O)[C@H](Cc1ccc(OC(C(=O)O)C(=O)O)cc1)NC(=O)[C@H](COCc1ccccc1)NC(=O)OC(C)(C)C	79%
CCCCCNC(=O)[C@H](Cc1ccc(OC(C(=O)O)C(=O)O)cc1)NC(=O)[C@H](Cc1c[nH]c2ccccc12)NC(=O)OC(C)(C)C	92%
CCCCCNC(=O)[C@H](Cc1ccc(OC(C(=O)O)C(=O)O)cc1)NC(=O)[C@H](CSCc1ccccc1)NC(=O)OC(C)(C)C	89%
CCCCCNC(=O)[C@H](Cc1ccc(OC(C(=O)O)C(=O)O)cc1)NC(=O)[C@H](Cc1ccccc1)NS(=O)(=O)Cc1ccccc1	98%
CCCCCNC(=O)[C@H](Cc1ccc(OC(C(=O)O)C(=O)O)cc1)NC(=O)[C@H](Cc1ccc(O)cc1)NC(=O)OC(C)(C)C	96%
CCCCCNC(=O)[C@H](Cc1ccc(OC(C(=O)O)C(=O)O)cc1)NC(=O)[C@H](Cc1ccccc1)NC(=O)NC(C)(C)C	93%

Target: T2, Tyrosine-protein phosphatase non-receptor type 11 (Homo sapiens) (UniProt Q06124)
T2 sequence (whole entry): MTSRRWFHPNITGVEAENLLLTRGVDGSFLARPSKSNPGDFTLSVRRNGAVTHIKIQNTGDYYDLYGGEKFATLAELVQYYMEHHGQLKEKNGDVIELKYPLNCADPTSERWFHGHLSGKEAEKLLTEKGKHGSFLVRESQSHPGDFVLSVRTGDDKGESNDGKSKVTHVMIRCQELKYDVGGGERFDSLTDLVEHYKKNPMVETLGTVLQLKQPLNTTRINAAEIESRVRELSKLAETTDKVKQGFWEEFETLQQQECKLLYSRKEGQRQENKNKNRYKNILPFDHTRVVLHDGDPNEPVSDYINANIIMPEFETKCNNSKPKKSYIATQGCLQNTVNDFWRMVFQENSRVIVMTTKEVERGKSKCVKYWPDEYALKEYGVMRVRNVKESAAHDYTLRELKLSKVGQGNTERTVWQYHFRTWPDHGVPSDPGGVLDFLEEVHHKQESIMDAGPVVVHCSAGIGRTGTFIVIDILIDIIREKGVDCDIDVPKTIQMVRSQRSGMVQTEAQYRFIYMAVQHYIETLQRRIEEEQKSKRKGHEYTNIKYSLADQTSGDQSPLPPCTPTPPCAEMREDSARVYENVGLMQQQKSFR
Assay: Inhibition of recombinant human phosphatase (SHP-2) at a concentration of 100 uM
Method in brief: as §1

SMILES	inhibition
CCCCCNC(=O)[C@H](Cc1ccc(OC(C(=O)O)C(=O)O)cc1)NC(=O)[C@H](Cc1ccccc1)NS(=O)(=O)Cc1ccccc1	10%
CCCCCNC(=O)[C@H](Cc1ccc(OC(C(=O)O)C(=O)O)cc1)NC(=O)[C@H](Cc1ccc(O)cc1)NC(=O)OC(C)(C)C	5%

Further lines, results first:

inhibition	SMILES
0%	CCCCCNC(=O)[C@H](Cc1ccc(OC(C(=O)O)C(=O)O)cc1)NC(=O)[C@H](COCc1ccccc1)NC(=O)OC(C)(C)C
9%	CCCCCNC(=O)[C@H](Cc1ccc(OC(C(=O)O)C(=O)O)cc1)NC(=O)[C@H](Cc1c[nH]c2ccccc12)NC(=O)OC(C)(C)C
0%	CCCCCNC(=O)[C@H](Cc1ccc(OC(C(=O)O)C(=O)O)cc1)NC(=O)[C@H](CSCc1ccccc1)NC(=O)OC(C)(C)C
6%	CCCCCNC(=O)[C@H](Cc1ccc(OC(C(=O)O)C(=O)O)cc1)NC(=O)[C@H](Cc1ccccc1)NC(=O)NC(C)(C)C
